Results on 1 compound are retold here after PMC6778631 (Cancer Science, 2019).

The structures appear in SMILES notation. Positions count from the first letter of the chain named.

One test concerns the target T1, wild‐type IDH2 (Homo sapiens, UniProt P48735).
T1 sequence (P48735 40-452): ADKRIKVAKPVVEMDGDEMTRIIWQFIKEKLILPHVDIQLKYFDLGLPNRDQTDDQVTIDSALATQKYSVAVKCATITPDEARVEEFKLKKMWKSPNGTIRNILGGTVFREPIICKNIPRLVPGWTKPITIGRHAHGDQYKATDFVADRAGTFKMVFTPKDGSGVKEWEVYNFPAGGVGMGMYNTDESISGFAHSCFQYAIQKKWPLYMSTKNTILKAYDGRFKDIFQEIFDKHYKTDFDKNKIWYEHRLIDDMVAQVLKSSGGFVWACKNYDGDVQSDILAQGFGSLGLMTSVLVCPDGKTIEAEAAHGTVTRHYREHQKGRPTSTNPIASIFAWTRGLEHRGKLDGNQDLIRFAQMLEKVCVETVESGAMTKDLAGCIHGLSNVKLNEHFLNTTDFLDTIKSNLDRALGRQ
Nature of the test: Cellular thermal shift assay in U-87 MG cells. The test is classed as binding. The note with it: 1 h treatment.

The target of a further test is T2, IDH2‐WT (Homo sapiens, UniProt P48735).
T2 sequence (P48735 40-452): T1 sequence (P48735 40-452)
Nature of the test: Cell-based enzyme assay, lysates of U-87 MG/IDH2-WT cells. The test is classed as biochemical.

The test system of test [1] is TF‐1/IDH2‐R140Q cells. The experiment in a line: Cell-based inhibition of 2-HG production. The note with it: Homo sapiens, 72 h, read-out: IC50, anti-2-HG activity.
Test [2] addresses T3, IDH2‐R172K (Homo sapiens, UniProt P48735, R172K).
T3 sequence (P48735 40-452 R172K): T1 sequence (P48735 40-452) with R133K
The experiment in a line: Cell-based enzyme assay, lysates of U-87 MG/IDH2-R172K cells. The class given is biochemical.

Test [3] deals with TF‐1/IDH2‐R140Q cells. Nature of the test: Erythroid differentiation under EPO, HBG mRNA by qRT-PCR. The test is classed as cell-based, human. The note with it: 7 d + 7 d EPO. In outline:
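TF-1 cells carrying doxycycline-inducible IDH2-R140Q got test compound for 7 d in RPMI-1640, 10% FBS, 2 ng/mL hGM-CSF. GM-CSF was then replaced by EPO (2 IU/mL) for another 7 d with compound present. HBG mRNA was measured in cell pellets by SYBR qRT-PCR, with GAPDH primers also used. Means ± SD of triplicates.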

For a further test, the target named is IDH1‐R132H (Homo sapiens, UniProt O75874, R132H). Nature of the test: Cell-based enzyme assay, lysates of U-87 MG/IDH1-R132H cells. The test is classed as biochemical.
Sequence of IDH1‐R132H (O75874 whole entry R132H): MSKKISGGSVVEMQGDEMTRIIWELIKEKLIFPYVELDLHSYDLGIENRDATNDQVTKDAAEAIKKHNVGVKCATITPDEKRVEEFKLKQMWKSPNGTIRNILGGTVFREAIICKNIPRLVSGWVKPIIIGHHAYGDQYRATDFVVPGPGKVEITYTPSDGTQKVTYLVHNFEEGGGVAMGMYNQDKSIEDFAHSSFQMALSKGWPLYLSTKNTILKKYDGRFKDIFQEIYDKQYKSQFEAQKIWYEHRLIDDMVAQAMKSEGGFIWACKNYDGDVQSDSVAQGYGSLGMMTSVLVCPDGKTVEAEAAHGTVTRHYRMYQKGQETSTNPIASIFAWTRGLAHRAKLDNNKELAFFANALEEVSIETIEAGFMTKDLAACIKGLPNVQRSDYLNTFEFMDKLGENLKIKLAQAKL
Test [4] addresses T4, IDH2‐R140Q (Homo sapiens, UniProt P48735, R140Q).
T4 sequence (P48735 40-452 R140Q): T1 sequence (P48735 40-452) with R101Q
The experiment in a line: Cell-based enzyme assay, lysates of U-87 MG/IDH2-R140Q cells. The test is classed as biochemical. The note with it: IC50, inhibition of IDH2-R140Q enzymatic activity.

For test [5], the target named is T3, IDH2‐R172K. The experiment in a line: Cellular thermal shift assay in U-87 MG cells. The class given is binding. The note with it: 1 h treatment.
In the next test the target is T5, IDH2‐R140Q‐Q316A (Homo sapiens, UniProt P48735, Q316A/R140Q).
T5 sequence (P48735 40-452 R140Q/Q316A): T1 sequence (P48735 40-452) with R101Q, Q277A
The experiment in a line: Cellular thermal shift assay in U-87 MG/IDH2-R140Q-Q316A cells. The class given is binding. The note with it: 1 h treatment.

For test [6], the target named is T4, IDH2‐R140Q. The experiment in a line: Cellular thermal shift assay in U-87 MG cells. The class given is binding. The note with it: 1 h treatment.
Test [7] relates to TF‐1/IDH2‐R172K cells. The experiment in a line: Erythroid differentiation under EPO, HBG mRNA by qRT-PCR. The test is classed as cell-based, human. The note with it: 7 d + 7 d EPO. In general terms: Quantitative PCR measures a nucleic acid by following its amplification.
In a further test the target is IDH1‐R132C (Homo sapiens, UniProt O75874, R132C). The experiment in a line: Cell-based enzyme assay, lysates of U-87 MG/IDH1-R132C cells. The test is classed as biochemical.
Sequence of IDH1‐R132C (O75874 whole entry R132C): as the sequence (O75874 whole entry R132H) above, with H132C counted along it
Test [8] concerns TF‐1/IDH2‐R172K cells. Nature of the test: Cell proliferation assay. The class given is cell-based, human. The note with it: 7 d + 7 d without hGM-CSF.
For a further test, the target named is IDH1‐WT (Homo sapiens, UniProt O75874). The experiment in a line: Cell-based enzyme assay, lysates of U-87 MG/IDH1-WT cells. The test is classed as biochemical.
Sequence of IDH1‐WT (O75874 whole entry): as the sequence (O75874 whole entry R132H) above, with H132R counted along it
Test [9] deals with TF‐1/IDH2‐R172K cells. Nature of the test: Cell-based inhibition of 2-HG production. The note with it: Homo sapiens, 72 h, read-out: IC50, anti-2-HG activity.
The next test concerns U‐87 MG/IDH2‐R140Q cells. The experiment in a line: Cell-based inhibition of 2-HG production. The note with it: Homo sapiens, 72 h, read-out: Inhibition of 2-HG production.
Test [10] concerns TF‐1/IDH2‐R140Q cells. The experiment in a line: Cell proliferation assay. The note with it: 7 d + 7 d without hGM-CSF. The test is classed as cell-based, human.

Usually IC50 stands for the midpoint of a concentration-inhibition curve. Usually inhibition stands for the percentage by which the read-out fell short of the control. On to `CC(C)(O)CNc1nc(Nc2ccnc(C(F)(F)F)c2)nc(-c2cccc(C(F)(F)F)n2)n1` [AG‐221, enasidenib], for which, on wild‐type IDH2, the “Thermal stabilization of wild-type IDH2 (CETSA)” value is given as “Neither TQ05310 nor AG‐221 stabilized”. The “Inhibitory effect on IDH2-WT enzymatic activity” value at IDH2‐WT is listed as “no apparent inhibitory effects”. The concentration for half-maximal inhibition (IC50) with TF‐1/IDH2‐R140Q cells [1] was 24.7 ± 2.3 nM; on IDH2‐R172K [2], 625 ± 146 nM; against IDH2‐R140Q [4] it was 229 ± 23.2 nM; in the test on TF‐1/IDH2‐R172K cells [9] it was 732 ± 331 nM. The “Effect on HBG levels (cell differentiation)” value with TF‐1/IDH2‐R140Q cells [3] is given as “increased HBG”; with TF‐1/IDH2‐R172K cells [7], “increased HBG only in TF‐1/IDH2‐R140Q cells”. At IDH1‐R132H, the “Inhibitory effect on IDH1-R132H enzymatic activity” value was “no apparent inhibitory effects”. In addition, the “Thermal stabilization of IDH2-R172K (CETSA)” value on IDH2‐R172K [5] is “weak thermal‐stabilization effect”. The “Thermal stabilization in U-87 MG/IDH2-R140Q-Q316A cells (CETSA)” value on IDH2‐R140Q‐Q316A is reported as “lost”. For the same compound, on IDH2‐R140Q [6], the “Thermal stabilization of IDH2-R140Q (CETSA)” value was “apparent thermal‐stabilization effect”. Besides, the “Inhibitory effect on IDH1-R132C enzymatic activity” value at IDH1‐R132C is listed as “no apparent inhibitory effects”. The “Effect on cell proliferation (MTT)” value in the test on TF‐1/IDH2‐R172K cells [8] and with TF‐1/IDH2‐R140Q cells [10] was “did not significantly inhibit proliferation” throughout. Also, the “Inhibitory effect on IDH1-WT enzymatic activity” value at IDH1‐WT is “no apparent inhibitory effects”. The inhibition at 0.2 µM in the test on U‐87 MG/IDH2‐R140Q cells stood at 67.3%.
